Experimental findings from ChEMBL document CHEMBL5338714, “Design, synthesis and biological evaluation of biphenyl-benzamides as potent FtsZ inhibitors” (Eur J Med Chem, 2022) are described below.

≈ marks a conversion by molar mass, not a printed value. Calls of active or inactive are those of the source. The rule behind the calls is not given here. A value given as a limit tells only on which side of the number the result lay.

A short description of data set [1]: Metabolic stability in mouse liver microsomes assessed as compound remaining preincubated for 5 mins followed by NADPH addition measured after 5 mins by LC/MS analysis. It is filed as ADME, Microsome. To be noted: time 10 min, read-out: Stability. The essentials: (§1)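 Liver microsomes (final protein 0.75 mg/mL) with compound in 100 mM phosphate buffer pH 7.4, preincubated 5 min at 37 °C. Reaction started with NADPH regeneration system, stopped at 5, 15, 30 and 45 min with acetonitrile containing internal standard. Percent remaining measured by LC/MS, with ketanserin as reference; variation given as RSD of area ratio.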

Data set [2] can be described thus: Metabolic stability in human liver microsomes assessed as compound remaining preincubated for 5 mins followed by NADPH addition measured after 15 mins by LC/MS analysis. Format: ADME, Microsome. To be noted: time 20 min, read-out: Stability. The essentials: as §1
Data set [3] can be described thus: Cmax in ICR mouse at 1 mg/kg, iv measured for 0.08 to 24 hrs by LC-MS/MS analysis. Format: ADME, organism-based. The arrangement: time upper 24 hrs, dose 1 mg/kg, time lower 0.08 hrs, route iv. To be noted: in vivo. The essentials:
(§2)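 Male ICR mice, single intravenous dose formulated in 5% DMSO, 4% ethanol, 5% Cremophor EL, 86% water. Blood sampled at 5, 15, 30 min, 1, 2, 4, 8 and 24 h; plasma stored at -20 °C. Compound quantified by LC-MS/MS, with parameters from non-compartmental analysis.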

Data set [4] deals with Staphylococcus aureus. The data set can be described thus: Selectivity ratio of MBC for Staphylococcus aureus ATCC25923 to MIC for Staphylococcus aureus ATCC25923. It is filed as functional. The method, boiled down:
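After 24 h of broth microdilution, 5 µL from clear wells plated on LB agar and incubated aerobically for 24 h at 37 °C. MBC is the lowest concentration with no colonies. Ratio is MBC over MIC, with ≤4 taken as bactericidal and >4 as bacteriostatic.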

Data set [5] concerns Staphylococcus aureus. The data set can be described thus: Antibacterial activity against methicillin-resistant Staphylococcus aureus shhsE1 assessed as bacterial growth inhibition incubated for 18 hrs by CLSI based broth microdilution method. It is filed as functional. The essentials:
(§3)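 Broth microdilution to CLSI guidelines. Log-phase bacteria grown in Mueller Hinton broth, diluted, then exposed to 2-fold serial dilutions of compound (128 to 0.25 µg/mL or 2 to 0.004 µg/mL). Incubated aerobically 18 h at 37 °C. Growth read as OD600. MIC = lowest concentration giving ≥90% growth inhibition. Three independent assays.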

Data set [6] can be described thus: Metabolic stability in mouse liver microsomes assessed as compound remaining preincubated for 5 mins followed by NADPH addition measured after 30 mins by LC/MS analysis. Format: ADME, Microsome. Particulars: time 35 min, read-out: Stability. The essentials: as §1
A short description of data set [7]: Half life in ICR mouse at 5 mg/kg, po measured for 0.25 to 24 hrs by LC-MS/MS analysis. Format: ADME, organism-based. To be noted: in vivo, time 0.25-24 hrs. The essentials: (§4)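 Male ICR mice dosed orally with a solution of 5% DMSO, 4% ethanol, 5% Cremophor EL and 86% water. Blood collected at 15, 30 min, 1, 2, 4, 6, 8 and 24 h; plasma stored at -20 °C. Plasma levels measured by LC-MS/MS; parameters by non-compartmental analysis, with bioavailability relative to the 1 mg/kg iv dose.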

A short description of data set [8]: Metabolic stability in mouse liver microsomes assessed as compound remaining preincubated for 5 mins followed by NADPH addition measured after 15 mins by LC/MS analysis. Format: ADME, Microsome. To be noted: time 20 min, read-out: Stability. The essentials:
as §1

The nature of data set [9]: Metabolic stability in human liver microsomes assessed as compound remaining preincubated for 5 mins followed by NADPH addition measured after 5 mins by LC/MS analysis. Format: ADME, Microsome. To be noted: time 10 min, read-out: Stability. The method, boiled down:
as §1

The test system of data set [10] is Staphylococcus aureus. Briefly: Antibacterial activity against Staphylococcus aureus ATCC25923 infected in ICR mouse assessed as reduction in bacterial burden in plasma at 25 mg/kg, ip by colony forming unit assay. Format: functional, organism-based.
Data set [11] in a line: Metabolic stability in mouse liver microsomes assessed as half life preincubated for 5 mins followed by NADPH addition measured upto 45 mins by LC/MS analysis. It is filed as ADME, Microsome. Particulars: time < 50 min. The essentials: (§5)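 Liver microsomes at 0.75 mg/mL final protein, with test article and NADPH regeneration system (6 mM) in 100 mM phosphate buffer, pH 7.4. Preincubated 5 min at 37 °C, then started with NADPH. Quenched with acetonitrile containing internal standard at 5, 15, 30 and 45 min, centrifuged, and percent remaining measured by LC/MS. Ketanserin served as reference.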

Data set [12] can be described thus: Cmax in ICR mouse at 5 mg/kg, po measured for 0.25 to 24 hrs by LC-MS/MS analysis. It is filed as ADME, organism-based. Details: time upper 24 hrs, dose 5 mg/kg, time lower 0.25 hrs, route po. Particulars: in vivo. The method, boiled down:
as §4

In data set [13] the test system is Staphylococcus aureus. Briefly: Antibacterial activity against Staphylococcus aureus ATCC25923 assessed as bacterial growth inhibition at 1 to 8 times MIC measured after 12 hrs by time kill curve assay relative to control. Format: functional. The method, boiled down:
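Time-kill: log-phase cultures diluted to about 10^6 CFU/mL in MHB with compound at 1×, 2×, 4× or 8× MIC (vancomycin at 2× MIC), shaken at 37 °C. Samples taken at 3, 6, 12 and 24 h, serially diluted and plated on LB agar. Colonies counted after 24 h at 37 °C; detection limit 10^3 CFU/mL.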

A short description of data set [14]: AUC (0 to t) in ICR mouse at 1 mg/kg, iv measured for 0.08 to 24 hrs by LC-MS/MS analysis. It is filed as ADME, organism-based. The arrangement: time 0.08-24 hrs, dose 1 mg/kg, route iv. Particulars: in vivo. The method, boiled down: as §2
Data set [15] concerns Bacillus subtilis. The data set can be described thus: Induction of morphological changes in Bacillus subtilis ATCC9372 assessed as increase in cell length at MIC incubated for 3 hrs by microscopic analysis (reference value: 10 um). It is filed as functional.
For data set [16], the target named is T1, Cell division protein FtsZ (Staphylococcus aureus) (UniProt P0A031).
T1 sequence (whole entry): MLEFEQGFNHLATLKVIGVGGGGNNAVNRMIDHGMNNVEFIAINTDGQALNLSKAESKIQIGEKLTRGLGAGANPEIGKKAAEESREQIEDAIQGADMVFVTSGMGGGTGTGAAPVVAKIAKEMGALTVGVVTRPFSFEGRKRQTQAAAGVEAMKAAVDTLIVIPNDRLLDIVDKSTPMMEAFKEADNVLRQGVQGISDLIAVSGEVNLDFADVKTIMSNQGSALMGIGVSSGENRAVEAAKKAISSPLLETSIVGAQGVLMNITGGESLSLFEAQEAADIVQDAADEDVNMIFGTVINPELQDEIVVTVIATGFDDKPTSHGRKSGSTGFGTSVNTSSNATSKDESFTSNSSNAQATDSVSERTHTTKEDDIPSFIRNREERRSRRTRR
Briefly: Inhibition of recombinant Staphylococcus aureus FtsZ assessed as FtsZ polymerization at 10 ug/ml preincubated for 10 mins followed by GTP addition measured after 20 mins by TEM analysis. To be noted: dose 10.0 µg/ml, time 30.0 min. The essentials: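 Recombinant S. aureus FtsZ (12 µM) preincubated 10 min at room temperature with compound in DMSO, in 50 mM Hepes-KOH pH 6.8. KCl 50 mM, MgCl2 5 mM and GTP 1 mM then added, 20 min at 37 °C. Samples placed on glow-discharged carbon grids, stained with 1% phosphotungstic acid, imaged by TEM.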

Data set [17] is described as follows: Metabolic stability in human liver microsomes assessed as half life preincubated for 5 mins followed by NADPH addition measured upto 45 mins by LC/MS analysis. Particulars: time < 50 min. It is filed as ADME, Microsome. The essentials: as §5
Data set [18] has as its system Bacillus subtilis. Briefly: Bactericidal activity against Bacillus subtilis ATCC9372 incubated for 24 hrs by broth microdilution method. Format: functional. The essentials: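 MBC from the broth microdilution plates (MHB, 2-fold dilutions). After 24 h, 5 µL aliquots from clear wells were plated on LB agar and incubated aerobically 24 h at 37 °C, then colonies counted. MBC = lowest concentration with no colonies.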

The subject of data set [19] is Staphylococcus aureus. The data set can be described thus: Antibacterial activity against ampicillin/kanamycin-resistant Staphylococcus aureus 6917 assessed as bacterial growth inhibition incubated for 18 hrs by CLSI based broth microdilution method. Format: functional. The essentials: as §3

In the case of `Cc1cc(Cl)ccc1-c1cccc(COc2ccc(F)c(C(N)=O)c2F)c1`, the remaining at 5 min in data set [1] is 53.1%; in [9], 97.1%. Besides, the remaining at 0.25 h turned out to be 86.2% in data set [2] and 11.9% in data set [8]. In addition, the Cmax in data set [3] is 480 ng/mL; in data set [12] it was 429 ng/mL. The Selectivity ratio in the data set with Staphylococcus aureus [4] was determined as 2. The MIC with Staphylococcus aureus [5] and in the data set on Staphylococcus aureus [19] was 0.125 µg/mL (≈ 0.322 µM) in each case. In data set [6], the remaining at 0.5 h is 1.74%. Moreover, the figures for the half-life in [7], in data set [11] and in data set [17] were 2.26 h, 5.09 min and 1.87 h, respectively. In the data set on Staphylococcus aureus [10], the result was Active. In the data set on Staphylococcus aureus [13], the “inhibition (INH)” value is listed as 100%. Further, the AUC(0-t) in data set [14] was found to be 178 ng·h/mL. Also, the Activity in the data set with Bacillus subtilis [15] is on record as above 60 um. Besides, the inhibition entry in data set [16] is “Active”. The molecule also showed an MBC against Bacillus subtilis [18] of 0.063 µg/mL (≈ 0.162 µM).
